From PubChem
In the library only some 3.1% were active in any assay of this set; here they are far more common.
rRNA inh HTS – selective bacterial rRNA inhibition in E. coli | GFP signal change (wild-type ribosome), % (concentration not given with the values) | E. coli WT GFP vs humanized-ribosome RFP mutants, fluorescence, 24 h; active compounds read low; DMSO median 0, no signal -100 | actives 1.6% (n = 350,000);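 active = significant combined selectivity score with lowered wild-type GFP, culture density cut under 30%, mutant RFP and density less affected; inactive = any of these conditions unmet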
miR122 inh – miR-122 inhibition in Huh7 cells | Huh7 miR-122 Renilla luciferase sensor, 48 h; neutral wells = 0, positive control = 100 | activation (reporter increase), % at 12.5 µM | actives 0.3% (n = 340,000);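 active = mean replicate activation score at least 90 and every replicate individually at or above 90; inconclusive = only one of the two criteria met; inactive = neither criterion met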;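 note: higher luciferase means less miR-122 activity so hits act as miR-122 inhibitors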
DENV2 CPE rescue – DENV2-induced cell death inhibition; CPE inhibition, % at 9.99 µM; actives 1.7% (n = 350,000); DENV2-infected cells, cytopathic effect rescue, plate reader; in the data active = CPE inhibition above about 20%, passing the limit was not always enough; inconclusive = no clear call, values can overlap the other calls; tested in BHK-21 cells;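 note: 0% = median of neutral control wells and 100% = median of positive control wells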
E-selectin induc – E-selectin induction on HUVECs; P16581; HUVEC E-selectin immunofluorescence imaging; normalized: neutral wells 0, TNF-alpha wells 100; activation, % at 7.58 µM; actives 0.37% (n = 260,000); AID 686992;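 active = mean E-selectin-positive cell signal at least 10% of the positive control, reached in at least 60% of replicates, without over 20% cell loss; inconclusive = no rule given, readout overlaps actives, possibly toxicity-flagged; inactive = the rest, including those meeting only one limit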
Target sequence (P16581 whole entry, looked up): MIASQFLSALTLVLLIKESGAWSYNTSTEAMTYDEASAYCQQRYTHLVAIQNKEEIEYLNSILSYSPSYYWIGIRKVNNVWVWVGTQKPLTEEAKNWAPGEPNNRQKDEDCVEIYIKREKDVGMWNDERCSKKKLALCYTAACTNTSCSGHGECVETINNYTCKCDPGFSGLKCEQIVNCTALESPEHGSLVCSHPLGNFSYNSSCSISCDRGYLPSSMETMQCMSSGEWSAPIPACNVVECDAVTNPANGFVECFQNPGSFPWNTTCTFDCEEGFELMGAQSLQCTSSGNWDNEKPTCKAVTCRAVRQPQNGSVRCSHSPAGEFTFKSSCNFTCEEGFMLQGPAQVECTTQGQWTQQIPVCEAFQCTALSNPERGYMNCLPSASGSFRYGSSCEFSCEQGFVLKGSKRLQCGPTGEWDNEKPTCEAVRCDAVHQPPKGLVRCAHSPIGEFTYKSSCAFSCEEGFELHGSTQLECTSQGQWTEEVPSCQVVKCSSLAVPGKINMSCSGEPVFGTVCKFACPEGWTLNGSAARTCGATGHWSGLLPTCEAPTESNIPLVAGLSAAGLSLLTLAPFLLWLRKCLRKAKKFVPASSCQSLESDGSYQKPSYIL
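Assay system: HUVEC, human umbilical vein endothelial cells / Amount: 3,000 HUVEC/well / Controls: TNF-alpha positive control, DMSO neutral control / Compound dosing: single concentration / Medium: EGM-2 over gelatin coat / Evaluation: percent E-selectin-positive cells / Signal: immunofluorescence imaging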
Cneo AK release – causes C. neoformans cell lysis; adenylate kinase release luminescence, 4 h; normalised: neutral wells 0, clomiphene wells 100; lysis activity, % at 15 µM; actives 0.2% (n = 360,000); AID 651654;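 active = mean lysis activity across replicates of at least 80%, whatever share of replicates individually reach that level; inactive = mean lysis activity below 80%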
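Material – Cryptococcus neoformans yeast cells · Quantity – 5 × 10^6 yeast cells/mL · Buffer or medium – YPD medium · Compound – single dose · Timing – 4 h static compound exposure, 37 °C, read 1 h post-reagent · Signal – adenylate kinase release luminescence · Read-out basis – lysis from increased AK signal · Benchmarks – Clomiphene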
HepG2 tox – cytotoxic compounds in HepG2 cells | shares compounds with rRNA inh HTS | HepG2 viability, ATP luminescence, 72 h | activity change, negative = cytotoxicity, unspecified at 26 µM | 30 tested, under 10 active | AID 743480;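 active = compounds whose fitted half-maximal signal-loss concentration is at most twice their highest valid dose; inconclusive = flat curve with 30 to 70% signal loss, or poor fit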
AID977621 – growth inhibition of wild-type GFP E. coli, dose response, H69 mutant RFP, cherry-pick | shares compounds with rRNA inh HTS | E. coli wild-type GFP strain growth, fluorescence, 24 h | activity change, negative = inhibition at 50 µM | 1,900 tested, under 10 active | AID 977621;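 active = Wild-type ribosome reporter drop at least double the humanized mutant ribosome reporter drop, growth loss under a set limit; inconclusive = no clear call, values can overlap the other calls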;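 note: wild-type GFP and H69 mutant RFP strains grown together 50/50 in each well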
AID977628 – E. coli growth inhibition, wild-type GFP versus h24 humanized RFP strain, dose response, h24 mutant RFP vs wild-type GFP, cherry-pick | shares compounds with rRNA inh HTS | E. coli WT GFP strain growth, fluorescence, 24 h | activity change, negative = inhibition at 50 µM | 1,900 tested, under 10 active;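 active = compound lowering the normal-ribosome reporter at least twice as much as the humanized-ribosome reporter, growth loss under a set limit; inconclusive = no clear call, values can overlap the other calls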;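 note: wild-type GFP and h24 humanized RFP strains co-cultured 1 to 1 per well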
* marks the source's active call; other numbers are inactive results; ? = inconclusive; . = not tested or not shown; ! = a repeat was not active; [ ] = another dose, or the depositor's remark.

SMILES	rRNA inh HTS	miR122 inh	DENV2 CPE rescue	E-selectin induc	Cneo AK release	AID977621	AID977628	others
c1ccc(COc2ccc(OCCCCN3CCCC3)cc2)cc1	.	-16	.	.	3	.	.
Fc1ccc(Br)cc1SCCc1ccncc1	-25*	.	4	0	-1	-2	-13
COc1ccc(OC)c(S(=O)(=O)Nc2cccc3ccc(O)cc23)c1	-32*	.	6	.	.	-8.6	-14
CCCN1[C@H](C(=O)N[C@@H](C)c2ccccc2)[C@@H](CO)[C@@H]2Cn3c(ccc(-c4ccccc4)c3=O)[C@@H]21	-16	-8[16.7 µM]	-5	0	-1	.	.
COC(=O)c1ccccc1NC(=O)N1c2ccccc2CC1C (stereo not drawn)	-34	-2	.	.	-3	.	.
COc1ccc(NC(=O)N(C)C[C@H]2OCCCC[C@H](C)Oc3ccc(NC(=O)CCC(F)(F)F)cc3C(=O)N([C@H](C)CO)C[C@@H]2C)cc1	0	-3[16.7 µM]	2	0	0	.	.
Nc1ccc(C(=O)OCCc2ccccc2)cc1	-30*	-3	-6	0	-13	-9	-4.7
O=C1c2ccccc2C(c2nnnn2Cc2ccccc2)N1Cc1cccc(F)c1 (stereo not drawn)	-23*!	.	4	5	.	-4.9	-5.4
C[C@@H]1CN([C@@H](C)CO)C(=O)c2cccc(NC(=O)Nc3ccc(C(F)(F)F)cc3)c2O[C@@H]1CN(C)C(=O)Nc1ccc2c(c1)OCO2	2	1[16.7 µM]	2	0	42	.	.
CCN(C(=O)CSc1cc(C)c2ccc(OC)cc2n1)C1CCS(=O)(=O)C1 (stereo not drawn)	-23*	2	-1	0	-4	-16	-14
COc1ccc2c3c(n(C)c2c1)[C@H](CO)N(C(=O)C1CC1)CC31CCN(C(=O)Nc2cccc(F)c2)CC1	-9	.	-4	0	.	.	.
C[C@@H]1CN(C)C(=O)c2cc(N(C)C)ccc2O[C@@H]1CN(C)C(=O)OC(C)(C)C	-7	.	.	.	.	.	.
CCC[N+]1(CC#CC(O)(c2ccccc2)C2CCCCC2)CCCCC1 (stereo not drawn)	-36*	.	2	.	.	-4.8	-11
COc1ccc(NC(=O)N(C)C[C@H]2OCCCC[C@@H](C)Oc3ccc(NS(=O)(=O)c4c(C)noc4C)cc3C(=O)N([C@@H](C)CO)C[C@H]2C)cc1	1	-5[16.7 µM]	7	0	1	.	.
CCc1ccc(NC(=O)CCc2c(C)nn(-c3ccc(N4CCCCC4)nn3)c2C)cc1	-23*	5	-1	.	-9	4.5	?
CC(=O)c1ccc(NC(=O)CC23CC4CC(C2)CC(n2nnc(C)n2)(C4)C3)cc1	-18	3	1	.	.	.	.
CC(=O)Nc1ccc(-c2ccnc3c2CC(C)(C(=O)Nc2ccc4c(c2)OCO4)O3)cc1 (stereo not drawn)	-23*	23	18	1	-1	-12	.
CC(C)NC(=O)N1CCCCN2[C@H](C1)[C@H](c1ccc(C#Cc3ccccc3)cc1)[C@@H]2CO	-58	-7[16.7 µM]	13	0	0	.	.
COc1ccccc1/C=C/CN1CCCC(CO)(Cc2cccc(Cl)c2)C1 (stereo not drawn)	-45	-5	?	.	3	.	.
C[C@@H]1CCCCO[C@H](CN(C)C(=O)Nc2cccc3ccccc23)[C@H](C)CN([C@@H](C)CO)C(=O)c2cc(NS(=O)(=O)c3cn(C)cn3)ccc2O1	4	-5[16.7 µM]	-11	0	-9	.	.
O=C(Nc1cccc(Cl)c1)N1C[C@H]2[C@@H](c3ccccc31)[C@H](CO)N2Cc1ccncc1	-29*	-12[16.7 µM]	-5	3	-11	.	?
N#C[C@@H]1[C@H](c2ccccc2-c2ccc(F)cc2)[C@H](CO)N1c1ncc(-c2ccccc2)s1	1	.	-8	0	.	.	.
C[C@H](CO)N1C[C@H](C)[C@@H](CN(C)S(=O)(=O)c2cn(C)cn2)Oc2c(NC(=O)Cc3ccccc3)cccc2C1=O	1	.	.	.	.	.	.
Cc1occc1C(=O)Nc1ccc2c(c1)OCCO2	.	-4	.	.	-4	.	.
COCC(=O)N(C[C@@H]1N[C@H](CO)[C@H]1c1ccc(C2=CCCC2)cc1)C(C)C	3	21[16.7 µM]	-9	0	-2	.	.
SMILES	rRNA inh HTS	miR122 inh	DENV2 CPE rescue	E-selectin induc	Cneo AK release	AID977621	AID977628	others
O=C(CN1CCc2ccccc2C1)Nc1ccc(F)cc1F	-21*	-9	-6	0	0	-21	?
COc1ccc2c3c(n(C)c2c1)[C@H](CO)N(C(=O)Nc1ccc(F)cc1)CC31CN(Cc2cccnc2)C1	3	.	7	0	.	.	.
CCN(CC)CCCN(C(=O)c1ccco1)c1nc(-c2ccc(C)cc2)cs1	-34*	-2	-1	1	17	?	?
O=S1(=O)N[C@H](Cc2ccccc2)COc2cc(N3CCSCC3)ccc21	-16*	.	2	0	.	-0.85	-10
Cc1cc(=O)oc2c(C)c(OC(C)C(=O)NCC3CCC(C(=O)O)CC3)ccc12 (stereo not drawn)	.	-6	4	.	-1	.	.
O=C(Nc1cccc(Cl)c1)c1cccc(Oc2ccc([N+](=O)[O-])cc2Cl)c1	1	-7	7	.	3	.	.
Cc1ccccc1C(=O)Nc1c(C(=O)N(CCN(C)C)Cc2ccco2)oc2ccccc12	0	.	-3	.	-7	.	.
C[C@@H]1CN([C@@H](C)CO)C(=O)c2cc(NC(=O)Nc3ccc(F)cc3)ccc2O[C@@H]1CN(C)Cc1ccncc1	-1	5[16.7 µM]	6	-3	58	.	.
CCN(C(=O)c1ccnc(C(C)(C)C)c1)c1ccccc1	-34*	-4	-6	.	.	.	?
Cc1nn(-c2ccc(N3CCCCC3)nn2)c(C)c1CCC(=O)Nc1ccc(F)cc1	-28*	-13	3	.	-3	-17	?
Cc1nc2cc(Br)ccc2c(=O)n1Cc1cccc(O)c1	.	.	1	.	-3	.	.
COCc1[nH]nc2c1C(c1ccc3c(c1)OCO3)N(c1ccc(OC)cc1)C2=O (stereo not drawn)	-30*	.	5	0	.	4.7	0.031
O=C(CC1C(=O)NCCN1CC1CCCCC1)NCc1ccc(F)cc1F (stereo not drawn)	-20*	12	-4	.	.	10	?
